Activity calls are given as the source filed them. The calls are words filed in the database; no cut-off is given here.
What was measured:
[1] = Cytotoxicity against human HeLa cells assessed as reduction in cell viability after 48 hrs by MTT assay; type: functional, cell-based
[2] = Cytotoxicity against human CA46 cells assessed as reduction in cell viability after 48 hrs by MTT assay; type: functional, cell-based; conditions: CA46, 48 h
[3] = Binding affinity to 5'-FPu22T-3'-labelled c-myc G-quadruplex DNA (unknown origin) assessed as change in melting temperature by FRET assay
Method in brief: (§1)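 Fluorescence melting on real-time PCR instrument; 0.4 μM labelled oligonucleotide (FPu22T or duplex-forming F10T), ligand 2.0 μM, in 10 mM Tris-HCl pH 7.4 with 10 or 60 mM KCl; ex 470/em 530 nm at 1 °C steps over 37–99 °C, 30 s equilibration each; ΔTm = Tm(DNA+ligand) − Tm(DNA).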

[4] = Cytotoxicity against human Raji cells assessed as reduction in cell viability after 48 hrs by MTT assay; type: functional, cell-based
[5] = Binding affinity to F10T duplex DNA (unknown origin) assessed as change in melting temperature by FRET assay; method in brief: as §1
[6] = Binding affinity to biotinylated 5'-Pu22-3'-labelled c-myc G-quadruplex DNA (unknown origin) after 240 secs by SPR assay
Method in brief: (§2)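 SPR: biotinylated Pu22 and biotinylated duplex folded in 50 mM Tris-HCl pH 7.4, 150 mM KCl, 0.005% Tween20, captured (~1000 RU) on separate flow cells with a blank reference; ligand 0.0625–10 μM in running buffer, 240 s association then 240 s dissociation at 25 °C; equilibrium KD derived.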

[7] = Cytotoxicity against human A549 cells assessed as reduction in cell viability after 48 hrs by MTT assay; type: functional, cell-based; conditions: A549, 48 h
[8] = Cytotoxicity against mouse primary mesangial cells assessed as reduction in cell viability after 48 hrs by MTT assay; type: toxicity
[9] = Binding affinity to 5'-FPu22T-3'-labelled c-myc G-quadruplex DNA (unknown origin) assessed as change in melting temperature at 2 uM in presence ds26 DNA of by FRET assay
Method in brief: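 FRET melting of 0.4 μM labelled FPu22T with ligand 2.0 μM, alone or with 10-fold (4 μM), 50-fold (20 μM) or 100-fold (40 μM) excess unlabelled duplex ds26 as competitor; Tris-HCl 10 mM pH 7.4 with 10 or 60 mM KCl; ex 470/em 530 nm read every 1 °C from 37–99 °C, 30 s hold; ΔTm = Tm(DNA+ligand) − Tm(DNA).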

[10] = Selectivity ratio of Kd for double stranded DNA (unknown origin) to Kd for biotinylated 5'-Pu22-3'-labelled c-myc G-quadruplex DNA
[11] = Binding affinity to biotinylated double stranded DNA (unknown origin) after 240 secs by SPR assay; method in brief: as §2

Compound `CCN(CC)CC(=O)Nc1ccc(Nc2nc(-c3ccc(O)cc3)nc3ccccc23)cc1` has an IC50 [1] of 21 µM, an IC50 [2] of 13.3 µM and a ΔTm [3] of 7.2 °C. For the same compound, the IC50 [4] was 12.9 µM, the ΔTm [5] was 0.7 °C and the Kd [6] was 6.3 µM. It also gave an IC50 [7] of 27 µM and an IC50 at 48 h [8] of 12.9 µM.

For `CCN(CC)CCCCC(=O)Nc1ccc(Nc2nc(-c3ccccc3NC(=O)CCCCN(CC)CC)nc3ccccc23)cc1`, the IC50 [1] was 12.7 µM, the IC50 [2] was 5.7 µM and the ΔTm [3] was 13.1 °C. The Activity [9] was “Active”, the IC50 [4] was 12.6 µM and the ΔTm [5] was 0.4 °C. The Kd [6] was 0.52 µM, the Selectivity ratio [10] was over 19.2 and the Kd [11] was over 10 µM. The IC50 [7] was over 50 µM and the IC50 at 48 h [8] was over 50 µM.

`Oc1ccccc1-c1nc(Nc2ccc(OCCN3CCOCC3)cc2)c2ccccc2n1` gave a ΔTm [3] of 0.7 °C and a ΔTm [5] of 0.1 °C.

In the case of `CCN(CC)CCC(=O)Nc1ccc(Nc2nc(-c3ccccc3)nc3ccccc23)cc1`, the IC50 [1] is reported as 8.3 µM, the IC50 [2] is reported as 3.6 µM and the ΔTm [3] is reported as 4.6 °C. For the same compound, the IC50 [4] was 8.5 µM, the ΔTm [5] was 0.2 °C and the Kd [6] was over 10 µM. The IC50 [7] was 17.6 µM and the IC50 at 48 h [8] was 6.2 µM.

Compound `CCN(CC)CC(=O)Nc1ccc(Nc2nc(Cl)nc3ccccc23)cc1` has an IC50 [1] of over 50 µM, an IC50 [2] of 33.2 µM and a ΔTm [3] of 0.1 °C. For the same compound, the IC50 [4] was over 50 µM, the ΔTm [5] was 0.1 °C and the IC50 [7] was over 50 µM. The IC50 at 48 h [8] was over 50 µM.

In the case of `CCN(CC)CCOc1ccc(Nc2nc(N(CC)CC)nc3ccccc23)cc1`, the IC50 [1] is reported as 17.4 µM, the IC50 [2] is reported as 20.5 µM and the ΔTm [3] is reported as 7.1 °C. The IC50 [4] was 20.3 µM, the ΔTm [5] was 0.4 °C and the Kd [6] was 2.89 µM. For the same compound, the IC50 [7] was 5 µM and the IC50 at 48 h [8] was 9.8 µM.

For `CCN(CC)CC(=O)Nc1ccc(Nc2nc(N(CC)CC)nc3ccccc23)cc1`, the IC50 [1] was 21 µM, the IC50 [2] was 4.2 µM and the ΔTm [3] was 10 °C. It also gave an IC50 [4] of 13.5 µM, a ΔTm [5] of 0.4 °C and a Kd [6] of 3.34 µM. It also gave a Selectivity ratio [10] of over 3, a Kd [11] of over 10 µM and an IC50 [7] of 20.8 µM. The IC50 at 48 h [8] was 10.2 µM.

`CCN(CC)CCCNCCC(=O)Nc1ccc(Nc2nc(-c3ccccc3NC(=O)CCNCCCN(CC)CC)nc3ccccc23)cc1` showed an IC50 [1] of over 50 µM, an IC50 [2] of over 50 µM and a ΔTm [3] of 26.6 °C. For the same compound, the Activity [9] was “Active”, the IC50 [4] was over 50 µM and the ΔTm [5] was 3.6 °C. It also gave a Kd [6] of 1.6 µM, a Selectivity ratio [10] of 3.9 and a Kd [11] of 6.21 µM. It also gave an IC50 [7] of over 50 µM and an IC50 at 48 h [8] of over 50 µM.

In the case of `O=C(CCCN1CCCC1)Nc1ccc(Nc2nc(-c3ccccc3NC(=O)CCCN3CCCC3)nc3ccccc23)cc1`, the IC50 [1] is reported as 22.4 µM, the IC50 [2] is reported as 13.7 µM and the ΔTm [3] is reported as 12.6 °C. The Activity [9] was “Active”, the IC50 [4] was 31.6 µM and the ΔTm [5] was 0.8 °C. For the same compound, the Kd [6] was 0.55 µM, the Selectivity ratio [10] was over 18.2 and the Kd [11] was over 10 µM. It also gave an IC50 [7] of 27.2 µM and an IC50 at 48 h [8] of over 50 µM.

In the case of `CCN(CC)CCC(=O)Nc1ccc(Nc2nc(Cl)nc3ccccc23)cc1`, the IC50 [1] is reported as over 50 µM, the IC50 [2] is reported as 31.3 µM and the ΔTm [3] is reported as 1 °C. The IC50 [4] was over 50 µM, the ΔTm [5] was 0.1 °C and the Kd [6] was 5.52 µM. The IC50 [7] was 45.3 µM and the IC50 at 48 h [8] was over 50 µM.

In the case of `CCN(CC)CCCC(=O)Nc1ccc(Nc2nc(-c3ccccc3NC(=O)CCCN(CC)CC)nc3ccccc23)cc1`, the IC50 [1] is reported as 32.5 µM, the IC50 [2] is reported as 21 µM and the ΔTm [3] is reported as 13.6 °C. For the same compound, the Activity [9] was “Active”, the IC50 [4] was 27.3 µM and the ΔTm [5] was 0.9 °C. The Kd [6] was 0.54 µM, the Selectivity ratio [10] was over 18.5 and the Kd [11] was over 10 µM. It also gave an IC50 [7] of 24.5 µM and an IC50 at 48 h [8] of over 50 µM.

`Oc1ccccc1-c1nc(Nc2ccc(OCCN3CCCC3)cc2)c2ccccc2n1` gave a ΔTm [3] of 1.6 °C and a ΔTm [5] of 0.2 °C.

In the case of `CN(C)CCCNCCC(=O)Nc1ccc(C(=O)Nc2cc(Cl)ccc2-c2nc(NCCCN(C)C)c3ccccc3n2)cc1`, the ΔTm [3] is reported as 16.6 °C and the ΔTm [5] is reported as 0.6 °C.

`CCN(CC)CCC(=O)Nc1ccc(Nc2nc(-c3ccccc3N)nc3ccccc23)cc1` showed an IC50 [1] of 7.2 µM, an IC50 [2] of 3.3 µM and a ΔTm [3] of 5.3 °C. It also gave an IC50 [4] of 14.5 µM, a ΔTm [5] of 0.1 °C and a Kd [6] of 4.68 µM. The IC50 [7] was 9.1 µM and the IC50 at 48 h [8] was 5.7 µM.

`CCN(CC)CCCOc1ccc(Nc2nc(N(CC)CC)nc3ccccc23)cc1` showed an IC50 [1] of 2.3 µM, an IC50 [2] of 12.2 µM and a ΔTm [3] of 8.2 °C. The IC50 [4] was 5.7 µM, the ΔTm [5] was 0.2 °C and the Kd [6] was 2.46 µM. For the same compound, the IC50 [7] was 4.8 µM and the IC50 at 48 h [8] was 8.1 µM.

Work on `O=C(CCN1CCOCC1)Nc1ccc(Nc2nc(-c3ccccc3NC(=O)CCN3CCOCC3)nc3ccccc23)cc1` yielded an IC50 [1] of over 50 µM, an IC50 [2] of over 50 µM and a ΔTm [3] of 4.8 °C. It also gave an IC50 [4] of over 50 µM, a ΔTm [5] of 0.3 °C and a Kd [6] of 1.33 µM. For the same compound, the IC50 [7] was over 50 µM and the IC50 at 48 h [8] was over 50 µM.

With `CCN(CC)CC(=O)Nc1ccc(Nc2nc(-c3ccccc3NC(=O)CN(CC)CC)nc3ccccc23)cc1` the IC50 [1] was 29.8 µM, the IC50 [2] was 3.14 µM and the ΔTm [3] was 8.8 °C. For the same compound, the IC50 [4] was 6.5 µM, the ΔTm [5] was 0.3 °C and the Kd [6] was 3.94 µM. For the same compound, the IC50 [7] was over 50 µM and the IC50 at 48 h [8] was 2.7 µM.

`CCN(CC)CCNCCOc1ccc(Nc2nc(-c3ccccc3O)nc3ccccc23)cc1` showed a ΔTm [3] of 0.4 °C, a ΔTm [5] of 0.2 °C and a Kd [6] of over 10 µM.

`O=C(CN1CCOCC1)Nc1ccc(Nc2nc(-c3ccccc3NC(=O)CN3CCOCC3)nc3ccccc23)cc1` showed an IC50 [1] of over 50 µM, an IC50 [2] of 2.14 µM and a ΔTm [3] of 0.2 °C. The IC50 [4] was 12 µM, the ΔTm [5] was 0.2 °C and the Kd [6] was 8.08 µM. It also gave an IC50 [7] of over 50 µM and an IC50 at 48 h [8] of over 50 µM.

Work on `CN1CCN(CCOc2ccc(Nc3nc(-c4ccccc4O)nc4ccccc34)cc2)CC1` yielded a ΔTm [3] of 0.4 °C, a ΔTm [5] of 0.1 °C and a Kd [6] of over 10 µM.

Compound `CN(C)CCCNCCC(=O)Nc1ccc(Nc2nc(-c3ccccc3NC(=O)CCNCCCN(C)C)nc3ccccc23)cc1` has an IC50 [1] of over 50 µM, an IC50 [2] of over 50 µM and a ΔTm [3] of 21.8 °C. For the same compound, the Activity [9] was “Active”, the IC50 [4] was over 50 µM and the ΔTm [5] was 3.7 °C. It also gave a Kd [6] of 0.57 µM, a Selectivity ratio [10] of 10.3 and a Kd [11] of 5.89 µM. For the same compound, the IC50 [7] was over 50 µM and the IC50 at 48 h [8] was over 50 µM.

`Oc1ccccc1-c1nc(Nc2ccc(OCCN3CCCCC3)cc2)c2ccccc2n1` showed a ΔTm [3] of 1.4 °C, a ΔTm [5] of 0.2 °C and a Kd [6] of over 10 µM.

`CCN(CC)CCC(=O)Nc1cc(Cl)ccc1-c1nc(NCCCN(C)C)c2ccccc2n1` showed a ΔTm [3] of 11.4 °C, a ΔTm [5] of 3.7 °C and a Kd [6] of 0.49 µM. It also gave a Selectivity ratio [10] of 18.7 and a Kd [11] of 9.18 µM.

Compound `CCN(CC)CCC(=O)Nc1ccc(Nc2nc(N(CC)CC)nc3ccccc23)cc1` has an IC50 [1] of 6.3 µM, an IC50 [2] of 10.3 µM and a ΔTm [3] of 12.2 °C. For the same compound, the Activity [9] was “Active”, the IC50 [4] was 5.1 µM and the ΔTm [5] was 0.2 °C. It also gave a Kd [6] of 1.64 µM, a Selectivity ratio [10] of over 6.1 and a Kd [11] of over 10 µM. It also gave an IC50 [7] of 6.1 µM and an IC50 at 48 h [8] of 6.4 µM.

Work on `CCN(CC)CCOc1ccc(Nc2nc(-c3ccccc3O)nc3ccccc23)cc1` yielded a ΔTm [3] of 0.4 °C, a ΔTm [5] of 0.1 °C and a Kd [6] of over 10 µM.

`CN1CCN(CC(=O)Nc2ccc(Nc3nc(-c4ccccc4NC(=O)CN4CCN(C)CC4)nc4ccccc34)cc2)CC1` gave an IC50 [1] of 28.7 µM, an IC50 [2] of 12.3 µM and a ΔTm [3] of 12.5 °C. For the same compound, the IC50 [4] was 17.9 µM, the ΔTm [5] was 0.1 °C and the Kd [6] was 0.61 µM. It also gave an IC50 [7] of 21.6 µM and an IC50 at 48 h [8] of 38.2 µM.
